Test results as given in ChEMBL document CHEMBL4190170, “Improved Antiviral Activity of a Polyamide Against High-Risk Human Papillomavirus Via N-Terminal Guanidinium Substitution” (Medchemcomm, 2016).
The source made the active and inactive calls. The rule behind the calls is not given here.

Experiments:
Human papillomavirus [1] = test: Antiviral activity against HPV 18 infected in mouse 3T3 cells assessed as decrease in viral DNA after 48 hrs by qRT-PCR analysis; assay type: functional, organism-based, human papillomavirus 18; conditions: NIH3T3, 48 h
Outline: (§1)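 Assays run side by side over a range of polyamide concentrations for two days. Pseudo IC50 and IC90 are the polyamide concentrations that give a 50% or 90% drop in viral DNA.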

Human papillomavirus [2] = test: Antiviral activity against HPV 16 infected in mouse 3T3 cells assessed as decrease in viral DNA after 48 hrs by qRT-PCR analysis; assay type: functional, organism-based, Human papillomavirus 16; conditions: NIH3T3, 48 h; outline: as §1
[3] = Binding affinity to HPV 18 CTTTGGCGCATATAA GGCGC LCR DNA (7585 to 7594 nucleotides) after 4 hrs by DNase I footprinting assay; design: species or system human papillomavirus 18
Outline: (§2)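 Kd values derived from DNase I footprinting of HPV18 LCR DNA, each run at least in triplicate. Sites are read as the polyamide binding block flanked by 5 nt on each side.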

human papillomavirus 18 [4] = test: Binding affinity to HPV 18 CCT GG TATTAGTCATTTTCCTG TCCA G GT LCR DNA (7606 to 7615 nucleotide) at 50 nM after 4 hrs by DNase I footprinting assay; outline: as §2
human papillomavirus 18 [5] = test: (§3) Binding affinity to HPV 18 CCTGG TATTAGTCAT TTTCC LCR DNA (7606 to 7615 nucleotides) after 4 hrs by DNase I footprinting assay; outline: as §2
[6] = as §3; design: species or system human papillomavirus 18; outline: as §2
[7] = Binding affinity to HPV 18 ACATA TTTTGAACAA TTGGC LCR DNA (7559 to 7568 nucleotides) after 4 hrs by DNase I footprinting assay; design: species or system human papillomavirus 18; outline: as §2
human papillomavirus 18 [8] = test: Binding affinity to (7619 nucleotide) of HPV 18 CCT GGT ATTAG TCATT TTCCTG TCCAGGT LCR DNA at 5 nM after 4 hrs by DNase I footprinting assay; outline: as §2
Human papillomavirus [9] = test: Antiviral activity against HPV 31 infected in mouse 3T3 cells assessed as decrease in viral DNA after 48 hrs by qRT-PCR analysis; assay type: functional, organism-based, Human papillomavirus type 31; conditions: NIH3T3, 48 h; outline: as §1
human papillomavirus 18 [10] = test: Binding affinity to HPV 18 5'-TAGTCATTTT-3' LCR DNA (7609 to 7618 nucleotides) after 4 hrs by DNase I footprinting assay; outline: as §2
human papillomavirus 18 [11] = test: Binding affinity to HPV 18 CCT GGT ATTAG TCATT TTCCTG TCCAGGT LCR DNA (7619 to 7626 nucleotide) at 5 nM after 4 hrs by DNase I footprinting assay; outline: as §2

Compound | IC50 (Human papillomavirus [1]) | IC90 (Human papillomavirus [1]) | IC50 (Human papillomavirus [2]) | IC90 (Human papillomavirus [2]) | Kd [3] | Activity (human papillomavirus 18 [4]) | Activity (human papillomavirus 18 [5]) | Kd [6] | Kd [7] | Activity (human papillomavirus 18 [8]) | IC50 (Human papillomavirus [9]) | IC90 (Human papillomavirus [9]) | Activity (human papillomavirus 18 [10]) | Activity (human papillomavirus 18 [11])
CN(CCCN)CCCNC(=O)CCNC(=O)c1cc(NC(=O)c2cc(NC(=O)c3cc(NC(=O)c4cc(NC(=O)CCNC(=O)c5cc(NC(=O)c6cc(NC(=O)CCCNC(=O)c7cc(NC(=O)c8cc(NC(=O)c9cc(NC(=O)CCNC(=O)c%10cc(NC(=O)c%11cc(NC(=O)c%12nc(N=C(N(C)C)N(C)C)cn%12C)cn%11C)cn%10C)cn9C)cn8C)cn7C)cn6C)cn5C)cn4C)cn3C)cn2C)cn1C | 200 nM | > 10000 nM | 300 nM | > 10000 nM | 3.2 nM | Active | Active | 1.2 nM | 1.1 nM | inactive | 130 nM | 900 nM |  | 
CN(CCCN)CCCNC(=O)CCNC(=O)c1cc(NC(=O)c2cc(NC(=O)c3cc(NC(=O)CCNC(=O)c4cc(NC(=O)c5cc(NC(=O)c6cc(NC(=O)CCNC(=O)c7cc(NC(=O)c8cc(NC(=O)CCNC(=O)c9cc(NC(=O)c%10cc(NC(=O)CCCNC(=O)c%11cc(NC(=O)c%12cc(NC(=O)c%13cc(NC(=O)CCNC(=O)c%14cc(NC(=O)c%15cc(NC(=O)c%16nccn%16C)cn%15C)cn%14C)cn%13C)cn%12C)cn%11C)cn%10C)cn9C)cn8C)cn7C)n(C)c6)n(C)c5)n(C)c4)n(C)c3)n(C)c2)n(C)c1 | 56 nM | 1500 nM | 36 nM | 350 nM |  |  |  |  |  |  | 30 nM | 510 nM |  | 
CN(CCCN)CCCNC(=O)CCNC(=O)c1cc(NC(=O)c2cc(NC(=O)c3cc(NC(=O)c4cc(NC(=O)CCNC(=O)c5cc(NC(=O)c6cc(NC(=O)CCCNC(=O)c7cc(NC(=O)c8cc(NC(=O)c9cc(NC(=O)CCNC(=O)c%10cc(NC(=O)c%11cc(NC(=O)c%12nc(N=C(N)N)cn%12C)cn%11C)cn%10C)cn9C)cn8C)cn7C)cn6C)cn5C)cn4C)cn3C)cn2C)cn1C | 200 nM | 900 nM | 100 nM | 380 nM | 2.2 nM |  | Active | 1 nM | 1 nM |  | 140 nM | 800 nM | Active | Active
CN(CCCN)CCCNC(=O)CCNC(=O)c1cc(NC(=O)c2cc(NC(=O)c3cc(NC(=O)c4cc(NC(=O)CCNC(=O)c5cc(NC(=O)c6cc(NC(=O)CCCNC(=O)c7cc(NC(=O)c8cc(NC(=O)c9cc(NC(=O)CCNC(=O)c%10cc(NC(=O)c%11cc(NC(=O)c%12nccn%12C)cn%11C)cn%10C)cn9C)cn8C)cn7C)cn6C)cn5C)cn4C)cn3C)cn2C)cn1C | 700 nM | > 10000 nM | 100 nM | 1100 nM | 2.7 nM |  | Active | 0.9 nM | 0.9 nM |  | 100 nM | 1000 nM | Active | 
